Experimental data reported in paper PMC5955861 (Oncogene, 2018).
Read-outs that look alike come from different tables or passages of the source.

Assays:
BRD2/3/4 and BRDT = test: BROMOscan ligand-binding site-directed competition assay
MOLM-13 GFP = test: alamarBlue cell proliferation assay; type: cell-based; settings: Homo sapiens
How it was run: (§1)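 Leukemia, lymphoma and myeloma lines (from ATCC or DSMZ, grown per supplier instructions, STR-authenticated; GFP-labelled sublines where stated) were incubated with test compound in 96-well flat-bottom plates. Viability was read by alamarBlue conversion, and EC50 was taken from the concentration-response.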

MUTZ-3 = test: alamarBlue cell proliferation assay; type: cell-based
How it was run: as §1

MV-4-11B = test: alamarBlue cell proliferation assay; type: cell-based, human; settings: Homo sapiens
How it was run: (§2)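 Cell lines from ATCC or DSMZ were cultured per supplier's instructions and STR-authenticated. MV-4-11B is a clone of MV-4-11 carrying heterozygous TP53 c.742C>T (p.R248W). Cells were exposed to test compound in 96-well format, and viability was read after incubation with alamarBlue.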

MV-4-11B GFP = test: alamarBlue cell proliferation assay; type: cell-based
How it was run: as §1

SKM-1 = test: alamarBlue cell proliferation assay; type: cell-based; settings: Homo sapiens
How it was run: as §1

THP-1 = test: alamarBlue cell proliferation assay; type: cell-based; settings: Homo sapiens
How it was run: as §2

MOLM-1 = test: alamarBlue cell proliferation assay; type: cell-based
How it was run: as §1

CCRF-CEM = test: alamarBlue cell proliferation assay; type: cell-based; settings: Homo sapiens
How it was run: as §1

J.RT3-T3.5 = test: alamarBlue cell proliferation assay; type: cell-based; settings: Homo sapiens
How it was run: as §1

MOLT-4 = test: alamarBlue cell proliferation assay; type: cell-based; settings: Homo sapiens
How it was run: as §1

AMO-1 = test: alamarBlue cell proliferation assay; type: cell-based; settings: Homo sapiens, AMO1
How it was run: as §1

L-363 = test: alamarBlue cell proliferation assay; type: cell-based; settings: Homo sapiens
How it was run: as §1

MOLP-8 = test: alamarBlue cell proliferation assay; type: cell-based; settings: Homo sapiens
How it was run: as §1

MOLP-8 GFP = test: alamarBlue cell proliferation assay; type: cell-based; settings: Homo sapiens
How it was run: as §1

NCI-H929 = test: alamarBlue cell proliferation assay; type: cell-based; settings: Homo sapiens
How it was run: as §1

OPM-2 = test: alamarBlue cell proliferation assay; type: cell-based; settings: Homo sapiens
How it was run: as §1

OPM-2 GFP = test: alamarBlue cell proliferation assay; type: cell-based; settings: Homo sapiens
How it was run: as §1

U266 B1 = test: alamarBlue cell proliferation assay; type: cell-based; settings: Homo sapiens, U-266
How it was run: as §2

HBL-1 = test: alamarBlue cell proliferation assay; type: cell-based; settings: HBL1
How it was run: as §1

OCI-Ly3 = test: alamarBlue cell proliferation assay; type: cell-based; settings: Homo sapiens
How it was run: as §1

SU-DHL2 = test: alamarBlue cell proliferation assay; type: cell-based; settings: Homo sapiens, SU-DHL-2
How it was run: as §1

TMD8 = test: alamarBlue cell proliferation assay; type: cell-based; settings: Homo sapiens
How it was run: as §2

Toledo = test: alamarBlue cell proliferation assay; type: cell-based; settings: Homo sapiens
How it was run: as §2

U-2932 = test: alamarBlue cell proliferation assay; type: cell-based; settings: Homo sapiens, U2932
How it was run: as §2

DB = test: alamarBlue cell proliferation assay; type: cell-based; settings: Homo sapiens
How it was run: as §1

DOHH-2 = test: alamarBlue cell proliferation assay; type: cell-based; settings: Homo sapiens
How it was run: as §1

HT = test: alamarBlue cell proliferation assay; type: cell-based; settings: Homo sapiens
How it was run: as §1

OCI-Ly7 = test: alamarBlue cell proliferation assay; type: cell-based; settings: Homo sapiens
How it was run: as §1

RC-K8 = test: alamarBlue cell proliferation assay; type: cell-based; settings: Homo sapiens, RCK8
How it was run: as §1

RL = test: alamarBlue cell proliferation assay; type: cell-based; settings: Homo sapiens
How it was run: as §1

SU-DHL6 = test: alamarBlue cell proliferation assay; type: cell-based; settings: Homo sapiens, SU-DHL-6
How it was run: as §2

MHH-PREB-1 = test: alamarBlue cell proliferation assay; type: cell-based; settings: Homo sapiens
How it was run: as §1

HuT78 = test: alamarBlue cell proliferation assay; type: cell-based; settings: Homo sapiens
How it was run: as §1

[1] = system: AML primary patient samples; test: proliferation of ex vivo-treated primary patient samples; type: cell-based; settings: Homo sapiens
MV-4-11B AML cells = test: disseminated AML xenograft efficacy study; type: in vivo, CIEA-NOG mice; settings: MV-4-11B i.v. engrafted
THP-1 AML cells = test: disseminated AML xenograft efficacy study; type: in vivo, CIEA-NOG mice; settings: BI 894999 daily, 4 mg/kg p.o.
[2] = system: p-Ser2 POL-II in MV-4-11B cells; test: p-Ser2 POL-II custom MSD assay; type: cell-based; settings: 35 nM BI 894999, 2 h
How it was run: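 MV-4-11B cells were treated for 2 h with single agents or their combination. Phospho-Ser2 RNA Pol II was quantified with a custom Meso Scale Discovery multi-array assay.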

hematological cell lines = test: alamarBlue cell proliferation assay, panel of hematological cell lines; type: cell-based
How it was run: as §2

MV-4-11B cells = test: IncuCyte live-cell proliferation and caspase-3/7 apoptosis assay; type: cell-based

## CNc1nc(-c2nc3ccc(N4CCN(C)CC4)cc3n2Cc2ccccc2)cn2c(C)nnc12 [BI 894999]
BRD2/3/4 and BRDT; BRD2/3/4 and BRDT, 24 bromodomains tested
  Kd: 0.49 to 1.6 nM
BRD2/3/4 and BRDT; other bromodomains of the panel (n = 24) vs. BRD4-BD1
  selectivity vs. BRD4-BD1: ≥ 200 fold
MOLM-13 GFP
  EC50: 14.3 nM
MUTZ-3
  EC50: 12.8 ± 11.2 nM
MV-4-11B
  EC50: 6.8 ± 4 nM
MV-4-11B; read-out: anti-proliferative EC50
  EC50: 10 nM
MV-4-11B GFP
  EC50: 2.9 ± 0.9 nM
SKM-1
  EC50: 10.2 ± 1.5 nM
THP-1
  EC50: 6.3 ± 2.9 nM
MOLM-1
  EC50: 53.4 ± 34.8 nM
CCRF-CEM
  EC50: 175 ± 58 nM
J.RT3-T3.5
  EC50: 11 ± 4 nM
MOLT-4
  EC50: 40.7 ± 28.7 nM
AMO-1
  EC50: 28 ± 15 nM
L-363
  EC50: 13.7 ± 6.2 nM
MOLP-8
  EC50: 5.3 ± 2.8 nM
MOLP-8 GFP
  EC50: 21.5 ± 10.8 nM
NCI-H929
  EC50: 3.6 ± 2 nM
OPM-2
  EC50: 8.9 ± 4.7 nM
OPM-2 GFP
  EC50: 12 nM
U266 B1
  EC50: 14.3 ± 7.4 nM
HBL-1
  EC50: 7.1 ± 5.2 nM
OCI-Ly3
  EC50: 8.2 ± 2.3 nM
SU-DHL2
  EC50: 10.7 ± 3.2 nM
TMD8
  EC50: 9.7 ± 3.7 nM
Toledo
  EC50: 6 ± 1.1 nM
U-2932
  EC50: 4.3 ± 2.1 nM
DB
  EC50: 11.6 ± 7.6 nM
DOHH-2
  EC50: 6.2 ± 0.8 nM
HT
  EC50: 11.6 ± 8.1 nM
OCI-Ly7
  EC50: 14.2 ± 6.4 nM
RC-K8
  EC50: 7.8 ± 0.9 nM
RL
  EC50: 18.2 ± 10 nM
SU-DHL6
  EC50: 13.4 ± 1.2 nM
MHH-PREB-1
  EC50: 24.4 ± 1.2 nM
HuT78
  EC50: 7.1 ± 3.7 nM
[1]; 16/20 AML patient samples
  EC50: < 10 nM
[1]; read-out: BI 894999 EC50, AML Patient 1, risk group Intermediate
  EC50: 4 nM
[1]; read-out: BI 894999 EC50, AML Patient 2, risk group Intermediate
  EC50: < 1 nM
[1]; read-out: BI 894999 EC50, AML Patient 3, risk group Intermediate
  EC50: 5 nM
[1]; read-out: BI 894999 EC50, AML Patient 4, risk group High
  EC50: 1080 nM
[1]; read-out: BI 894999 EC50, AML Patient 5, risk group High
  EC50: 89 nM
[1]; read-out: BI 894999 EC50, AML Patient 6, risk group Intermediate
  EC50: 2 nM
[1]; read-out: BI 894999 EC50, AML Patient 7, risk group Intermediate
  EC50: 12 nM
[1]; read-out: BI 894999 EC50, AML Patient 8, risk group High
  EC50: 2 nM
[1]; read-out: BI 894999 EC50, AML Patient 9, risk group Intermediate
  EC50: 5 nM
[1]; read-out: BI 894999 EC50, AML Patient 10, risk group High
  EC50: < 1 nM
[1]; read-out: BI 894999 EC50, AML Patient 11, risk group High
  EC50: 18 nM
[1]; read-out: BI 894999 EC50, AML Patient 12, risk group Intermediate
  EC50: 4 nM
[1]; read-out: BI 894999 EC50, AML Patient 13, risk group Intermediate
  EC50: < 1 nM
[1]; read-out: BI 894999 EC50, AML Patient 14
  EC50: < 1 nM
[1]; read-out: BI 894999 EC50, AML Patient 15, risk group Intermediate
  EC50: 1 nM
[1]; read-out: BI 894999 EC50, AML Patient 16
  EC50: < 1 nM
[1]; read-out: BI 894999 EC50, AML Patient 17, risk group High
  EC50: < 1 nM
[1]; read-out: BI 894999 EC50, AML Patient 18, risk group Intermediate
  EC50: < 1 nM
[1]; read-out: BI 894999 EC50, AML Patient 19, risk group Intermediate
  EC50: < 1 nM
[1]; read-out: BI 894999 EC50, AML Patient 20, risk group Intermediate
  EC50: < 1 nM
MV-4-11B AML cells; daily oral 2 mg/kg
  survival prolongation: 29.5 days
  tumor growth inhibition (TGI): 96%
MV-4-11B AML cells; daily oral 4 mg/kg
  survival prolongation: 52 days
  tumor growth inhibition (TGI): 99%
THP-1 AML cells
  survival prolongation: 22 days
[2]
  p-Ser2 POL-II levels: ~ 86 % of control
Hematological cell lines
  EC50: < 10 nM
Hematological cell lines; Homo sapiens, K562
  EC50: < 100 nM
Hematological cell lines; on cell lines
  increased potency compared to OTX-015: 10–20 fold
MV-4-11B cells; 10 nM
  effect on proliferation (IncuCyte): Significant inhibition of proliferation
MV-4-11B cells; dose-range 0.05 to 100 nM
  time of peak of apoptosis (Caspase-3/7) after start of treatment: around 40 h
